The record followed here is ChEMBL document CHEMBL4665843, “Automated Design of Macrocycles for Therapeutic Applications: From Small Molecules to Peptides and Proteins” (J Med Chem, 2020).

The target in experiment [1] is Glucagon-like peptide 1 receptor (Homo sapiens, UniProt P43220). Briefly: Agonist activity at human GLP-1 receptor expressed in HEK293 cells assessed as induction of cAMP accumulation incubated for 30 mins by HTRF assay. It counts as functional, cell-based. The procedure, abridged:
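HEK-293 cells stably expressing human receptor, grown in DMEM/10% FBS, frozen, thawed and washed in HBSS/20 mM HEPES/0.1% HSA; resuspended with 2 mM IBMX. 5000 cells/well incubated with peptide 30 min at room temperature; cAMP by HTRF kit, 1 h with reagents in lysis buffer, 665/620 nm fluorescence ratio.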

The target in experiment [2] is Glucagon receptor (Homo sapiens, UniProt P47871). As to the kind of experiment: Agonist activity at human glucagon receptor expressed in HEK293 cells assessed as induction of cAMP accumulation incubated for 30 mins by HTRF assay. It counts as functional, cell-based. On the technique in general: Cyclic AMP is a second messenger, typically raised through Gs and lowered through Gi signalling.
Sequence of Glucagon receptor (P47871 whole entry): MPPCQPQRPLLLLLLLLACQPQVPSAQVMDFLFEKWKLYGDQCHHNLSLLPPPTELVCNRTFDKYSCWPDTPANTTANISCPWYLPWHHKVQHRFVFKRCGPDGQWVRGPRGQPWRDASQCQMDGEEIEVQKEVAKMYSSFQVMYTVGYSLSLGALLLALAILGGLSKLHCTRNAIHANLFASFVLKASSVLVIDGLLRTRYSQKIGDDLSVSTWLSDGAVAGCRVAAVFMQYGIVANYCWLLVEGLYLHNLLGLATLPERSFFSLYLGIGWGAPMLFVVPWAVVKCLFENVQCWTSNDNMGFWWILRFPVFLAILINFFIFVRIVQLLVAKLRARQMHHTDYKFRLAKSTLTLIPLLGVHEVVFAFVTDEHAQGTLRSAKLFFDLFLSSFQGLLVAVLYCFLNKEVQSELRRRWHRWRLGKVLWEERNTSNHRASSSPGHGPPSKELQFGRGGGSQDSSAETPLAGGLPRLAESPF

The target of experiment [3] is T1, Carboxypeptidase B2 (Homo sapiens, UniProt Q96IY4).
T1 sequence (Q96IY4 whole entry): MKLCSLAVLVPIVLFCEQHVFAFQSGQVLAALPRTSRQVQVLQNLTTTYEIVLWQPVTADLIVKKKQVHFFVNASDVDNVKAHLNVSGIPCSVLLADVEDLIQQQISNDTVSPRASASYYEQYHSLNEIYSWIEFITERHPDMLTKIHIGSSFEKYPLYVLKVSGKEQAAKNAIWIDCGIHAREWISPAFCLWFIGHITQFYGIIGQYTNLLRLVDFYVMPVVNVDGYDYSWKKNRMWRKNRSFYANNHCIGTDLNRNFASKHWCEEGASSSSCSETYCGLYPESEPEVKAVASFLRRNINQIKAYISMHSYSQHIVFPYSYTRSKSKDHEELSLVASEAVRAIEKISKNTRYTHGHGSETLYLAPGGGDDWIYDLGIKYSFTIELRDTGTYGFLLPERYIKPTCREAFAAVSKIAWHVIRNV
As to the kind of experiment: Inhibition of TAFIalpha in human plasma incubated for 15 mins by chromogenic assay. It counts as cell-free. Summed up: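 Plasma TAFI activity kit: TAFIa (2.5 μg/mL) preincubated with compound (from 2.5 mM DMSO stock) in 20 mM HEPES, 150 mM NaCl, pH 7.4, 15 min at room temperature; reaction started with developer (1:2 prediluted) and followed at 420 nm for 15 min. IC50 from serial dilutions in duplicate; mean (SEM) of n = 2 within one experiment.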

Sequence of Glucagon-like peptide 1 receptor (P43220 whole entry): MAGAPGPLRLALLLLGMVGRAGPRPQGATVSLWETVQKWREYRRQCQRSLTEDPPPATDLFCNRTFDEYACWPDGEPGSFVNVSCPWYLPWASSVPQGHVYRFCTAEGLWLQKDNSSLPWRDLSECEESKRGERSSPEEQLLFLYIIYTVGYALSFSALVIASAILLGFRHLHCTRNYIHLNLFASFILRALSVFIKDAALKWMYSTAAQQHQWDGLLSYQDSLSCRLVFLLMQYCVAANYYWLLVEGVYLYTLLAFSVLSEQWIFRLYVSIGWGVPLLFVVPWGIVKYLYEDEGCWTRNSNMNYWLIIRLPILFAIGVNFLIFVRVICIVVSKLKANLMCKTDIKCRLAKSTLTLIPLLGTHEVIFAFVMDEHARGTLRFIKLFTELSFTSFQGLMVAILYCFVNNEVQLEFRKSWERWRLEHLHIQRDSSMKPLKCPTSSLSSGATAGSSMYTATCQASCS

The term EC50 denotes the concentration needed to bring the measured effect to its halfway point. With `CC[C@H](C)[C@H](NC(=O)[C@H](Cc1ccccc1)NC(=O)[C@H](CC(=O)O)NC(=O)[C@H](CCC(N)=O)NC(=O)[C@H](C)NC(=O)[C@H](CCCNC(=N)N)NC(=O)[C@H](CCCNC(=N)N)NC(=O)[C@H](CO)NC(=O)[C@H](CC(=O)O)NC(=O)[C@H](CCSC)NC(=O)[C@H](CCC(N)=O)NC(=O)[C@H](CCCCN)NC(=O)[C@H](CO)NC(=O)[C@H](CC(C)C)NC(=O)[C@H](CC(=O)O)NC(=O)[C@H](CO)NC(=O)[C@@H](NC(=O)[C@H](Cc1ccccc1)NC(=O)[C@@H](NC(=O)CNC(=O)[C@H](CCC(N)=O)NC(=O)[C@H](CO)NC(=O)[C@@H](N)Cc1cnc[nH]1)[C@@H](C)O)[C@@H](C)O)C(=O)N[C@@H](CCC(=O)O)C(=O)N[C@@H](Cc1c[nH]c2ccccc12)C(=O)N[C@@H](CC(C)C)C(=O)N[C@@H](CCCCN)C(=O)N[C@@H](CC(N)=O)C(=O)NCC(=O)NCC(=O)N1CCC[C@H]1C(=O)N[C@@H](CO)C(=O)N[C@@H](CO)C(=O)NCC(=O)N[C@@H](C)C(=O)N1CCC[C@H]1C(=O)N1CCC[C@H]1C(=O)N1CCC[C@H]1C(=O)N[C@@H](CO)C(N)=O`, the 50% effective concentration (EC50) in experiment [1] turned out to be 0.0183 nM; in experiment [2] it was 0.0286 nM.

A word on the IC50: it is the concentration that inhibits the measured activity by half. In experiment [3], `CC(C)[C@@H]1NC(=O)[C@H](NC(=O)N[C@@H](CCCCN)C(=O)O)Cc2ccc(cc2)NC(=O)c2coc1n2` returned a 50% inhibitory concentration (IC50) of 52 nM.

The molecule `CC(C)[C@@H]1NC(=O)[C@H](NC(=O)N[C@@H](CCCCN)C(=O)O)CCCCNC(=O)c2coc1n2` came in with an IC50 in experiment [3] of 42 nM.

As to `CC(C)[C@@H]1NC(=O)[C@H](NC(=O)N[C@@H](CCCCN)C(=O)O)CCCCNC(=O)c2csc1n2`, in experiment [3], 10 nM corresponded to half-maximal inhibition (IC50).
